In the library only some 3.9% were active in any assay of this set; here they are far more common.
UPR CHOP act: activators of apoptotic CHOP UPR arm, primary screen, cell-based, CHO-CHOP luciferase reporter, luminescence, uHTS; activation, % at 10 µM; hit rate 0.34% among 330,000; UPR activation; percent of tunicamycin response over DMSO baseline;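 active = at 10 µM dose, activation of 40% or more, normalized to positive control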
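System: CHO CHOP reporter cells. Amount: 500 cells per well. Buffer or medium: F12 medium, 10% FBS. Compound dosing: one dose, 10 µM in 0.5% DMSO. Incubation: 6 h compound exposure at 37 °C after overnight seeding. Technique: Steady-Glo luciferase luminescence. Benchmarks: tunicamycin and DMSO controls.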
Jurkat NFkB inh: inhibitors of induced NF-kB luciferase reporter, primary screen, TCR NF-kB activation inhibitor project, cell-based, luminescence, uHTS. Jurkat, PMA/ionomycin-induced NF-kB luciferase reporter. inhibition, % at 4 µM. hit rate 0.53% among 330,000; in the data active = inhibition above about 50%
697 NFkB inh: inhibitors of PMA/ionomycin-induced NF-kB reporter, 697 cells, primary screen, B-cell NF-kB inhibitor project, cell-based, luminescence, uHTS; hit rate 0.33% among 330,000; 697 B-cell NF-kB luciferase reporter, 16 h; inhibition, % at 4 µM; AID 435022, 2010; in the data active = inhibition above about 35%
CHOP inhibitor: inhibitors of CHOP promoter induction, primary screen, cell-based, unfolded protein response, luciferase reporter; CHO-K1 CHOP-promoter luciferase, tunicamycin-induced, 15-18 h; inhibition, % at 10 µM; hit rate 3.8% among 220,000; AID 2732, 2010;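 active = compounds that reduced the stress-induced luciferase reporter signal by more than about 70% of percent inhibition, limit read from the data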
Gli-Sufu block: Gli-Sufu pathway antagonists, primary screen, luciferase luminescence, Sufu-KO-LIGHT cells, uHTS; inhibition, % at 5 µM; AID 588413, 2011; hit rate 0.74% among 340,000; Sufu-KO-LIGHT fibroblasts, Gli luciferase reporter luminescence;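 active = inhibition above about 55%, limit read from the data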
XBP1 UPR activ: activators of adaptive XBP1 UPR arm, primary screen, cell-based, CHO-XBP1 luciferase reporter, luminescence, uHTS; IRE1-XBP1 UPR activation; percent of tunicamycin response, DMSO as zero; activation, % at 20 µM; hit rate 0.33% among 330,000;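 active = versus positive control, 20 µM dose yields 30% or more activation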
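Test system: CHO-XBP1 luciferase reporter cells | Buffer or medium: Serum-containing F12 medium, 10% FBS | Schedule: 6 h compound exposure at 37 °C, 5% CO2 | Detection: Steady-Glo luciferase glow luminescence, 10 min after reagent addition | Read-out basis: Activation, % of tunicamycin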
Jurkat NFkB conf: PMA/ionomycin-induced NF-kB reporter inhibitors, Jurkat retest, confirmation, T-cell NF-kB inhibitor project, cell-based, luminescence, single concentration. inhibition, % at 4 µM. Jurkat NF-kB luciferase, 16 h. hit rate 27% among 2,700. shares compounds with Jurkat NFkB inh;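 active = inhibition reaching about 45% at 4 µM in either replicate, limit read from the data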
Numbers stand for hits; – = inactive; · = not tested or not shown.

SMILES	UPR CHOP act	Jurkat NFkB inh	697 NFkB inh	CHOP inhibitor	Gli-Sufu block	XBP1 UPR activ	Jurkat NFkB conf
Cn1c(SCC(=O)NCC2CCCO2)nnc1-c1ccco1 (configuration not stated)	–	–	–	·	–	–	·
CC(C)(C)C(=O)Nc1sc2c(c1C#N)CCC2	–	–	–	–	–	–	·
Cc1cc(C)nc(S/C=C/C(=O)c2ccc(F)cc2)n1	–	70	–	–	·	–	–
O=C(COc1ccc(Br)cc1)N/N=C1\SCC(=O)N1c1ccc(F)cc1	–	99	–	–	–	–	–
O=C1CC(c2cccc(Br)c2)c2cc3c(cc2N1)CCC3 (configuration not stated)	–	54	–	108	–	–	–
CCCN1CCC(=O)N(CCSc2ccc(C)cc2)CC1	–	–	–	–	–	–	·
COC(=O)c1ccc(N2C(=O)CC(SCC(=O)Nc3ccc(OC)cc3)C2=O)cc1 (configuration not stated)	–	–	–	–	–	–	·
O=S(=O)(/N=C(/Nc1cccc2ccccc12)c1ccc(F)cc1)c1ccccc1	–	–	–	·	–	–	·
O=C1CC[C@@H](OCc2ccccc2)CCN1CC[C@H](Sc1ccccc1)c1ccccc1	–	–	–	·	–	–	·
CCC(=NCCc1c(C)[nH]c2ccc(C)cc12)C1=C(O)CC(c2ccccc2)CC1=O (configuration not stated)	–	63.9	–	–	–	–	–
Cc1ccc2nc(-c3cccc(N)c3)oc2c1	–	–	–	–	–	–	·
CCCCCn1c2c(c(=N)c3ccccc31)CCC2	–	74	–	–	84	–	47
O=C(N/N=C/c1ccc(Sc2nc3ccccc3s2)c([N+](=O)[O-])c1)c1ccccn1	–	69	–	·	–	–	–
Cc1cc(O)c(-c2cc(C(=O)Nc3cccnc3)[nH]n2)cc1C	–	–	–	–	–	–	–
COc1cccc(NC(=O)c2ccc(NC(=O)C(C)(C)C)cc2)c1	–	–	–	–	–	–	·
Cc1ccccc1-c1nnn(Cc2cccc(S(=O)(=O)N3CCOCC3)c2)n1	–	–	–	·	–	–	·
CCc1nc(Sc2nnnn2-c2ccccc2)c2c3c(sc2n1)CCCC3	–	–	–	–	–	–	·
C=CCn1c(SCC(=O)c2[nH]c(C)c(C(C)=O)c2C)nnc1-c1ccncc1	–	–	–	–	–	–	·
CC(c1nc2ccccc2c(=O)[nH]1)N1CCCN(S(=O)(=O)c2ccc(F)cc2)CC1 (configuration not stated)	–	–	–	·	–	–	·
COc1ccc(N=C2SCC(c3ccc([N+](=O)[O-])cc3)=NN2CCO)cc1	–	–	–	–	–	–	·
O=C(Nc1ccc(F)cc1F)Nc1csc2ccccc12	–	–	–	–	–	–	·
CCN(C(=O)c1cc(S(=O)(=O)N2CCOCC2)cn1C)c1cccc(C)c1	–	–	–	·	–	–	·
COC(=O)/C(=C\Nc1ccc(Cl)cc1Cl)NC(=O)c1ccc(OC)cc1	–	66	–	–	–	–	–
CCOc1ccc(NC(=O)CC2C(=O)N(CC)C(=S)N2NC(=O)c2ccncc2)cc1 (configuration not stated)	–	–	–	–	–	–	·
COc1cc(OC)c(OC)cc1/C=C1\Oc2cc(OCC(=O)N3Cc4ccccc4C[C@H]3C(=O)O)ccc2C1=O	–	–	–	·	–	–	·
SMILES	UPR CHOP act	Jurkat NFkB inh	697 NFkB inh	CHOP inhibitor	Gli-Sufu block	XBP1 UPR activ	Jurkat NFkB conf
COc1cc(NC(=O)CCc2c(C)nc3nc(C)nn3c2C)cc(OC)c1	–	–	–	–	–	–	·
CN1CCN(S(=O)(=O)c2ccc(Cl)c(C(F)(F)F)c2)CC1	·	·	·	·	–	·	·
CCN1CCN(c2cc(C)c3cc(NC(=O)c4ccc(OC)c(OC)c4)ccc3n2)CC1	–	57	–	–	–	–	–
CCCN1CCC(=O)N(CCSc2ccc(OC)cc2)CC1	–	54	–	–	–	–	–
CCN(CCCNC(=O)C1CCC(=O)N1Cc1ccc(C)cc1)c1cccc(C)c1 (configuration not stated)	–	57	–	–	–	–	–
Cc1cccc(-n2ccnc2SCC(=O)c2c(N)n(C3CC3)c(=O)[nH]c2=O)c1C	–	–	–	·	–	–	·
COc1ccc(C=C2c3ccccc3C(=O)c3ccccc32)c(OC)c1	–	66	–	–	·	–	61
COc1ccccc1-c1nnc2n1N=C(c1ccc(O)c(O)c1)CS2	–	81	–	–	–	–	55
Cc1ccc2c(c1)C=CC(C#N)N2C(=O)c1ccccc1 (configuration not stated)	–	55	–	–	–	–	–
O=C(/C=C\Nc1ccc2c(c1)OCO2)c1ccccn1	–	55	–	95	–	–	–
COc1ccc(C(=O)c2ccc(OC)c(N)c2)cc1N	–	53	–	·	–	–	–
COc1cc(CC(=O)N(CC(C)C)C2CCS(=O)(=O)C2)cc(OC)c1OC (configuration not stated)	–	–	–	·	–	–	·
O=S(=O)(Nc1ccccc1)c1ccc(-c2cnc(C3CC3)o2)cc1	–	53	–	·	–	–	–
COc1ccc(Cc2nc3ccc(C(=O)NCCc4cccc(C)n4)cc3o2)cc1	–	–	–	·	–	–	·
COc1cc(NC(=O)CSc2nc(=O)n(CCN3CCOCC3)c3c2CCCC3)cc(OC)c1	–	–	–	·	–	–	·
CCOC(=O)/C(C#N)=C/c1cc2ccccc2nc1Cl	–	–	–	–	–	–	·
Cc1ccccc1Nc1nc(N)nc(COC(=O)[C@@H](NC(=O)c2c(F)cccc2F)C(C)C)n1	–	–	–	·	–	–	·
COc1ccc(NC(=O)N2CCNC(=O)C2CC(=O)Nc2ccc(F)cc2)cc1 (configuration not stated)	–	–	–	·	–	–	·
CN(C(=O)c1cccc(NC(=O)Cc2ccc(NC(=O)C3CCN(C(=O)C4CC4)CC3)cc2)c1)C1CCCCC1	·	·	·	·	–	·	·
COc1ccc2oc(=Nc3cc(F)ccc3F)c(C(N)=O)cc2c1	–	65	–	–	–	–	–
CC1CN(c2ncnc3c2cnn3-c2ccc(Cl)cc2)CC(C)O1 (configuration not stated)	–	–	–	–	–	–	–
COc1ccc(NC(=S)NN(C)C(=S)Nc2ccc(OC)cc2)cc1	–	65	–	–	–	–	–
C/C(=C\C(=O)c1ccc(Br)cc1)NNC(=O)c1ccc(O)cc1	–	–	–	·	–	–	·
COc1ccc(-c2csc(NC(=O)C3CCN(c4ncnc5sc(C)c(C)c45)CC3)n2)cc1OC	–	53	–	·	72	–	–
COCCCNC(=S)NNC(=O)c1cc(C2CC2)nc2ccccc12	–	–	–	·	–	–	·
Cc1cc(C)cc(NC2=NC3(CCCCC3)N=C(N)N2)c1	–	66	–	·	–	–	–
